CSN inh: CSN deneddylation inhibition. Purified CSN, SCF-Nedd8-OG deneddylation, fluorescence polarization. inhibition, % at 12.5 µM. 360,000 tested, 0.38% active;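 active = pattern-corrected inhibition above about 35%, with an unprinted fluorescence ratio check between 0.5 and 1.5, limit read from the data, passing the limit was not always enough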;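 also: 0% = enzyme with substrate and 100% = substrate without enzyme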
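test system = HEK293T-derived human Csn5 enzyme | amount = 0.24 nM Csn5 enzyme, final concentration | medium = Tris/NaCl/DTT buffer, pH 7.5 | schedule = 90 min reaction at room temperature | signal = FP | evaluation = inhibition of Csn5 cleavage, % | compound dosing = single dose of 12.5 µM compound with 0.25% DMSO | probe or stimulus = 10 nM SCFSkp2-Nedd8OG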
IDE inh: inhibitors of human insulin-degrading enzyme in cells. P14735. HEK cells, FAbetaB cleavage, fluorescence polarization. inhibition, % at 5.59 µM. 320,000 tested, 0.41% active;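 active = percent inhibition above the average of all tested compounds plus 3 SD, set per screening campaign, cut at about 16% in these data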;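 also: IDE supplied by intact live HEK cells; FP after avidin binding of uncleaved biotin substrate so inhibition keeps polarization high; 0% = DMSO wells and 100% = 60 µM reference IDE inhibitor Ii1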
IDE cell activ: IDE (human) activation, cell-based | P14735 | HEK cells, FAbeta-B cleavage, fluorescence polarization; 0% vehicle, 100% cell-free pure enzyme wells | activation, % at 5.96 µM | 340,000 tested, 0.073% active;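 active = activation above the mean of all tested compounds plus 3 SD, set per screening campaign, cut at about 17% in these data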
TPT1 inh: blocks Candida albicans tRNA 2'-phosphotransferase; recombinant caTPT1, FP RNA substrate dephosphorylation; 300,000 tested, 0.81% active; inhibition, % at 5 µM;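 active = inhibition above the mean of all tested compounds plus 3 SD, set per screening campaign, cut at about 24% in these data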;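 also: plate controls were DMSO alone for no effect and ferristatin control at 100 nM for full effect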
Rpn11 block: inhibitors of human proteasome Rpn11; O00487; human 26S proteasome, Ub4-pepOG fluorescence polarization; 20S core pre-blocked with epoxomicin; inhibition, % at 20 µM; 360,000 tested, 0.59% active;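 active = inhibition at 20 µM, scaled to each plate's controls, above about 33%, limit read from the data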
Target sequence (O00487 whole entry, looked up): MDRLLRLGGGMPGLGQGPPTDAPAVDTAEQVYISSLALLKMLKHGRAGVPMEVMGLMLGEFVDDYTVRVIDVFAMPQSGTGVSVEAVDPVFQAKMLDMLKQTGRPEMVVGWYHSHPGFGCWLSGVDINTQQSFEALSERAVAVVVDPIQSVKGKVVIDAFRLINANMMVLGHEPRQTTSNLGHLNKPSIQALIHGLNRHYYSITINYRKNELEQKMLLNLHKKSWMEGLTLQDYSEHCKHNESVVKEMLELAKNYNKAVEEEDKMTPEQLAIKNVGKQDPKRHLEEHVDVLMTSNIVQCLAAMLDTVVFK
HNF4A DNA FP: change in binding of human HNF4 alpha to DNA; P41235; 360,000 tested, 0.3% active; HNF4a-FITC DNA binding, fluorescence polarization, 1 h; activity change, % at 10 µM; in the data active = activity change above about 30%, passing the limit was not always enough
An asterisk follows results filed as active; i = inactive; . = no result given; + = active, no number. The list is not random: actives were taken first. Their share in the collection is about 1.7%.

SMILES	CSN inh	IDE inh	IDE cell activ	TPT1 inh	Rpn11 block	HNF4A DNA FP
CN(c1ccccc1)S(=O)(=O)c1cccc(NC(=O)COc2cccc([N+](=O)[O-])c2)c1	0	4	18*	.	-7	-3
CCCCCNC(=O)C(c1cccc2ccccc12)n1c(=O)c(-c2ccco2)nc2ccccc21 (stereo not given)	33	.	.	.	.	40*
COC(=O)[C@@]1(Cc2ccc(F)cc2)[C@H]2c3cc(C(=O)N(C)C)n(Cc4cc(C)n(C)n4)c3C[C@H]2CN1C(=O)c1ccccc1	102*	.	.	.	.	-1
Cc1cccc(Oc2cc([N+](=O)[O-])cc3c2C(=O)Nc2ccccc2O3)c1	39*	1	0	21	.	-3
CCCc1ccc(Oc2cc(C)nc(N3CCOCC3)n2)cc1	94*	3	2	1	-1	3
O=C(O)CCN1C(=O)/C(=C\c2ccc(-c3nc4ccccc4s3)o2)SC1=S	i	1	-6	41*	+	45*
OCCCc1nc2n(n1)C(c1ccccc1Cl)C=C(c1cccs1)N2 (stereo not given)	3	4	-4	24*	-25	22
CC[C@]12c3[nH]c4ccc(Cl)cc4c3CCN1C(=O)[C@@H](CC(=O)NCc1ccco1)C[C@@H]2C(=O)N1CCN(C(=O)c2ccco2)CC1	-3	.	-2	.	2	3
CCN(CC)S(=O)(=O)c1ccc(C(=O)OCCN2C(=O)c3cccc4c(N5CCOCC5)ccc(c34)C2=O)cc1	-66	6	2	5	-157	-88
Fc1ccc(COc2ccccc2CNCc2ccncc2)cc1	0	17*	-14	-3	-1	0
c1ccc(CNc2c3c(nc4ncnn24)CCC3)cc1	4	6	5	-4	40	63*
Oc1ccc(F)c(CN2CCN(c3ncc(Cc4ccccc4)cn3)CC2)c1	-8	.	.	.	.	1
COc1cccc(/C=C2\SC(=S)N(NC(=O)c3ccncc3)C2=O)c1	6	3	3	1	7	2
CSC1=N/C(=C\c2ccc(Br)o2)C(=O)S1	43*	-4	-2	6	20	-12
Cc1ccc(C(=O)Nn2c(C)nc3ccccc3c2=O)cc1C	3	4	3	-4	-4	2
COCc1[nH][nH]c(=O)c1C=Nc1ccc(Oc2ccccc2)cc1	-1	7	2	-2	-14	1
Cc1cc(C(=O)NC2CCC(O)CC2)c(C)o1 (stereo not given)	89*	-1	3	.	-1	-1
CCCc1cc(C(=O)Cc2ccc(F)cc2)c(O)cc1O	4	-7	2	-3	-1	-3
N#CC(C(=O)NCCc1ccccc1)c1nc2ccccc2nc1N1CCOCC1 (stereo not given)	39*	2	-1	2	.	49
CC1CN(S(=O)(=O)c2ccc(C(=O)Nc3nncs3)cc2)CC(C)O1 (stereo not given)	-3	2	26*	.	3	1
COc1ccc(-c2nc3cc(NC(=O)Cc4ccc(OC)c(OC)c4)ccc3o2)cc1	43*	-1	6	0	2	6
C=CCSC1=N/C(=C\c2sccc2C)C(=O)S1	-1	-5	4	1	2	-2
COc1ccc(-c2ccc(-c3noc(-c4ccccc4OC)n3)c(OC)n2)cc1	-2	3	6	12	23	44*
CC(C)=CCC/C(C)=C/CNC(=O)C[C@H]1C[C@H](C(=O)N2CCCCC2)[C@@]2(CCc3ccccc3)c3[nH]c4cc(CCC(=O)N(C)C)ccc4c3CCN2C1=O	-7	.	0	.	7	-5
C[C@@]12CCC=C[C@H]1[C@H](c1ccc(C(F)(F)F)cc1)N(Cc1ccccc1)C2=O	1	-6	6	-7	2	0
SMILES	CSN inh	IDE inh	IDE cell activ	TPT1 inh	Rpn11 block	HNF4A DNA FP
O=C(Oc1c(Cl)cc(Cl)c2cccnc12)c1cccc([N+](=O)[O-])c1	-4	0	3	-2	49*	1
Cc1cc(C)c2sc(N(CCCN(C)C)C(=O)COc3ccc(Cl)cc3)nc2c1	-1	3	27*	-4	-6	6
Cc1sc2ncnc(SCC(=O)NC(C)(C)C)c2c1C	-4	1	-9	-2	-7	2
O=C(N/N=C/c1ccc(O)cc1O)c1ccncc1	-1	2	2	-2	0	2
COc1cccc(CN(C)C(=O)Cc2ccc(OC)c(S(=O)(=O)N3CCOCC3)c2)c1	-2	4	-2	0	2	0
COc1ccc(Cl)cc1NS(=O)(=O)c1cccc(C(=O)NCC2(N(C)C)CCCCC2)c1	-5	.	2	.	5	-3
S=C(NCc1ccco1)N1CCN(c2ccccc2Cl)CC1	-1	-7	1	1	0	2
Cc1ccccc1CS(=O)(=O)CCC(=O)NCCCN1CCN(c2ccccc2F)CC1	6	0	-1	-1	-2	1
COC(=O)C1=C(C)N(Cc2ccccc2)C(=NCc2cccc(Cl)c2)N[C@H]1c1cccc(F)c1	-3	3	18*	.	5	7
Cc1c(OC(C)C(=O)NCCN2CCOCC2)ccc2c3c(c(=O)oc12)CCCC3 (stereo not given)	41*	5	-4	1	-1	4
O=C(Nc1ccc(Cl)c([N+](=O)[O-])c1)c1ccc(NCCCN2CCOCC2)c([N+](=O)[O-])c1	5	3	1	16	54*	30
CC(Sc1ncc(C#N)c(N)n1)C(=O)Nc1ccccc1 (stereo not given)	54*	4	-1	2	8	0
COc1cccc(NC(=O)CN(C)CC(=O)NC(C)c2ccccc2)c1 (stereo not given)	-6	-1	4	2	-5	-3
CCc1cc(Cn2nc(C(=O)O)cc2-c2ccccc2)on1	103	1	19*	0	-6	0
Cc1c(-c2ccc(F)cc2)nc(N)c(C#N)c1-c1ccco1	17	-6	2	15	.	39*
CC(OC(=O)CCN=C1NS(=O)(=O)c2ccccc21)C(=O)Nc1ccc(F)cc1 (stereo not given)	1	-3	7	2	4	1
CCN(Cc1ccncc1)C(=O)c1cccc(S(=O)(=O)N2CCCCC2)c1	0	0	2	.	-2	3
CC(=O)NCC(=O)OCc1ccc([N+](=O)[O-])cc1	-10	0	-8	1	-8	-2
CCN(CCNC(=O)C1CCN(Cc2nc(-c3ccc(Cl)cc3)oc2C)CC1)c1ccccc1	-3	-4	5	0	-2	63*
Nc1c(N(CCC2=CCCCC2)C(=O)c2ccc([N+](=O)[O-])o2)c(=O)[nH]c(=O)n1Cc1ccccc1	2	4	-1	9	39*	8
Cc1ccccc1CC(=O)N1CCCC1	1	4	5	0	-1	-4
COc1cccc(NC(=O)CCC(=O)NCc2ccco2)c1	70*	-5	0	-4	4	-2
CCOc1ccc2[nH]c3c(N4CCc5ccccc5C4)ncnc3c2c1	3	28*	.	-3	0	1

Source: PubChem BioAssay (several laboratories)
